{"source": "ChEMBL document CHEMBL3763060", "about": "“Synthesis and evaluation of analogs of the phenylpyridazinone NPD-001 as potent trypanosomal TbrPDEB1 phosphodiesterase inhibitors and in vitro trypanocidals” (Bioorg Med Chem, 2016)"}
{"target": "T1, Class 1 phosphodiesterase PDEB1 (Trypanosoma brucei, UniProt Q8WQX9)", "T1 sequence (Q8WQX9 whole entry)": "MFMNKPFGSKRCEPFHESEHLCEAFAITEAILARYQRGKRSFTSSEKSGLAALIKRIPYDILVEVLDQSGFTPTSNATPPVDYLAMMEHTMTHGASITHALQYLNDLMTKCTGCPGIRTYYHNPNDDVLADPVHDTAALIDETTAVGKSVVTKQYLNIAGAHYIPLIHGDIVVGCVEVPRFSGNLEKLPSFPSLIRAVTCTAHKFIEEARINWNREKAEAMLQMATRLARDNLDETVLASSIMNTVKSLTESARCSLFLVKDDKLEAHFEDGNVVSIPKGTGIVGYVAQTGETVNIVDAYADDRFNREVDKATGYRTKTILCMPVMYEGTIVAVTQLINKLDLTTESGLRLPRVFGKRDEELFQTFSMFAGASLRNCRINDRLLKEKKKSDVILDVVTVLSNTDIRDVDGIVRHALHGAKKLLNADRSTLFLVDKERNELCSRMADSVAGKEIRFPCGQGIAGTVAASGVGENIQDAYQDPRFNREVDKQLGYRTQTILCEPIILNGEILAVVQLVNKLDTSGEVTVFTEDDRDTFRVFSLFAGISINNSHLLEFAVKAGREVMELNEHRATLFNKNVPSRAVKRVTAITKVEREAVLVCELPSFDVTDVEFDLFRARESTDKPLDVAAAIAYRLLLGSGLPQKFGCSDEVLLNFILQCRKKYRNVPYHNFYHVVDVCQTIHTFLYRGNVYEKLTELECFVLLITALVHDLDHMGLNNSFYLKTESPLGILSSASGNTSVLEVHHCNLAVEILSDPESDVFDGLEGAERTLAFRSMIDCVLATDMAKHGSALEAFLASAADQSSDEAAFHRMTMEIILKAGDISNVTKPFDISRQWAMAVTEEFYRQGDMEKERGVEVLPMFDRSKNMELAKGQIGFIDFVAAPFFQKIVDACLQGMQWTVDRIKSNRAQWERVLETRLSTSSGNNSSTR", "assay": "Inhibition of recombinant Trypanosoma brucei PDEB1 using [3H]-cAMP as substrate after 15 mins by scintillation proximity assay", "details": "not given", "summary_of_the_method": "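Inhibition of TbrPDEB1-mediated [³H]-cAMP hydrolysis was read by scintillation proximity assay. Each analog was run in at least two independent experiments.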", "units": {"IC50": "nM"}}
{"smiles": "COc1ccc(C2=NN(C3CCCCCC3)C(=O)[C@@H]3CC=CC[C@H]23)cc1OCc1ccccn1", "note": "(racemic)", "IC50": 100}
{"smiles": "COc1ccc(C2=NN(C3CCCCCC3)C(=O)[C@@H]3CC=CC[C@H]23)cc1OCCCCCc1ccccc1", "note": "(racemic)", "IC50": 63.1}
{"smiles": "COc1ccc(C2=NN(C3CCCCCC3)C(=O)[C@@H]3CC=CC[C@H]23)cc1OCCCCOc1ccc(-n2ccnc2)cc1", "note": "(racemic)", "IC50": 12.6}
{"smiles": "COc1ccc(C2=NN(C3CCCCCC3)C(=O)[C@@H]3CC=CC[C@H]23)cc1OCCCCOc1ccc(-c2nnn(C)n2)cc1", "note": "(racemic)", "IC50": 3.16}
{"smiles": "COc1ccc(C2=NN(C3CCCCCC3)C(=O)[C@@H]3CC=CC[C@H]23)cc1OCc1cccc(OC)c1OC", "note": "(racemic)", "IC50": 79.4}
{"smiles": "COc1cc(COc2cc(C3=NN(C4CCCCCC4)C(=O)[C@@H]4CC=CC[C@H]34)ccc2OC)cc(OC)c1", "note": "(racemic)", "IC50": 126}
{"tested_on": "Trypanosoma brucei brucei", "assay": "Antitrypanosomal activity against suramin-sensitive Trypanosoma brucei brucei Squib427 assessed as inhibition of parasite growth", "assay_type": "functional, organism-based", "details": "not given", "summary_of_the_method": "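Bloodstream-form trypomastigotes of Squib-427 were grown at 37 °C and 5% CO₂ in Hirumi-9 medium with 10% FCS. Compounds came from 20 mM DMSO stocks, pre-diluted 2- or 4-fold serially in DMSO, then diluted in demineralized water; final DMSO was <1%. Results were reported as −logEC₅₀ with n = 2.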", "units": {"EC50": "nM"}}
{"smiles": "COc1ccc(C2=NN(C3CCCCCC3)C(=O)[C@@H]3CC=CC[C@H]23)cc1OCCCCCc1ccccc1", "note": "(racemic)", "EC50": 5010}
{"smiles": "COc1ccc(C2=NN(C3CCCCCC3)C(=O)[C@@H]3CC=CC[C@H]23)cc1OCCCCOc1ccc(-n2ccnc2)cc1", "note": "(racemic)", "EC50": 1000}
{"smiles": "COc1ccc(C2=NN(C3CCCCCC3)C(=O)[C@@H]3CC=CC[C@H]23)cc1OCCCCOc1ccc(-c2nnn(C)n2)cc1", "note": "(racemic)", "EC50": 251}
{"smiles": "COc1ccc(C2=NN(C3CCCCCC3)C(=O)[C@@H]3CC=CC[C@H]23)cc1OCc1cccc(OC)c1OC", "note": "(racemic)", "EC50": 1580}
{"smiles": "COc1cc(COc2cc(C3=NN(C4CCCCCC4)C(=O)[C@@H]4CC=CC[C@H]34)ccc2OC)cc(OC)c1", "note": "(racemic)", "EC50": 1000}
{"target": "3',5'-cyclic-AMP phosphodiesterase 4B (Homo sapiens, UniProt Q07343)", "sequence (Q07343 whole entry)": "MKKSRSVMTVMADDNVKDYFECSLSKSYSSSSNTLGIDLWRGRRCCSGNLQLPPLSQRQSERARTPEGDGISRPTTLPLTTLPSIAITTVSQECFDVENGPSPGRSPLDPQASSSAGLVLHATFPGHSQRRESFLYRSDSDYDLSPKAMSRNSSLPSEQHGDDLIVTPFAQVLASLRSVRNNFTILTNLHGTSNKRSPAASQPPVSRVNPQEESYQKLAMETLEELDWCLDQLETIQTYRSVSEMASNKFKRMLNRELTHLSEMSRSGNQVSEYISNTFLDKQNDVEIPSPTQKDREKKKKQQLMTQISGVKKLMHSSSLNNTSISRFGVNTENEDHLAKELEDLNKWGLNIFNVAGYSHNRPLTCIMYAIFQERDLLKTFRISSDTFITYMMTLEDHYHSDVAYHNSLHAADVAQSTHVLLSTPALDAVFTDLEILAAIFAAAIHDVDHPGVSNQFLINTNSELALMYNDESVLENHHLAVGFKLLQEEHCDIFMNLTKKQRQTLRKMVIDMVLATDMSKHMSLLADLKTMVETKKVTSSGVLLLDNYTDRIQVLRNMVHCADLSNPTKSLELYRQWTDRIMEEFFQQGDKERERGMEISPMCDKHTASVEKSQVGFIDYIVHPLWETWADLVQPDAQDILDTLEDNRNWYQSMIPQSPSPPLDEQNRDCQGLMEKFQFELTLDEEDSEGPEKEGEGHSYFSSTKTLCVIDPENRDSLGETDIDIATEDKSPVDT", "assay": "Inhibition of full length human recombinant PDE4B1 using [3H]-cAMP as substrate by scintillation proximity assay", "details": "not given", "units": {"IC50": "nM"}}
{"smiles": "COc1ccc(C2=NN(C3CCCCCC3)C(=O)[C@@H]3CC=CC[C@H]23)cc1OCCCCOc1ccc(-n2ccnc2)cc1", "note": "(racemic)", "IC50": 0.2}
{"smiles": "COc1ccc(C2=NN(C3CCCCCC3)C(=O)[C@@H]3CC=CC[C@H]23)cc1OCCCCOc1ccc(-c2nnn(C)n2)cc1", "note": "(racemic)", "IC50": 0.501}
{"tested_on": "not listed separately", "assay": "Cytotoxicity against human MRC5 cells assessed as growth inhibition", "assay_type": "cell-based", "details": "not given", "summary_of_the_method": "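MRC-5 fibroblasts were grown at 37 °C and 5% CO₂ in Hirumi-9 medium with 10% FCS. Compounds came from 20 mM DMSO stocks, serially pre-diluted 2- or 4-fold in DMSO, then in demineralized water; final DMSO was <1%. Results were reported as −logCC₅₀ with n = 2.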", "units": {"CC50": "nM"}}
{"smiles": "COc1ccc(C2=NN(C3CCCCCC3)C(=O)[C@@H]3CC=CC[C@H]23)cc1OCCCCCc1ccccc1", "note": "(racemic)", "CC50": "> 63100"}
{"smiles": "COc1ccc(C2=NN(C3CCCCCC3)C(=O)[C@@H]3CC=CC[C@H]23)cc1OCCCCOc1ccc(-n2ccnc2)cc1", "note": "(racemic)", "CC50": 39800}
{"smiles": "COc1ccc(C2=NN(C3CCCCCC3)C(=O)[C@@H]3CC=CC[C@H]23)cc1OCCCCOc1ccc(-c2nnn(C)n2)cc1", "note": "(racemic)", "CC50": "> 63100"}
{"smiles": "COc1ccc(C2=NN(C3CCCCCC3)C(=O)[C@@H]3CC=CC[C@H]23)cc1OCc1cccc(OC)c1OC", "note": "(racemic)", "CC50": 3980}
{"smiles": "COc1cc(COc2cc(C3=NN(C4CCCCCC4)C(=O)[C@@H]4CC=CC[C@H]34)ccc2OC)cc(OC)c1", "note": "(racemic)", "CC50": 12600}
{"tested_on": "not listed separately", "assay": "Solubility of compound in 0.05 M phosphate buffer at pH 7.4", "assay_type": "physicochemical", "details": "not given", "units": {"solubility": "µM"}}
{"smiles": "COc1ccc(C2=NN(C3CCCCCC3)C(=O)[C@@H]3CC=CC[C@H]23)cc1OCCCCOc1ccc(-c2nnn(C)n2)cc1", "note": "(racemic)", "solubility": "< 2"}
{"tested_on": "not listed separately", "assay": "Selectivity index, ratio of CC50 for human MRC5 cells to EC50 for suramin-sensitive Trypanosoma brucei brucei Squib427", "assay_type": "toxicity, cell-based", "details": "read-out: Ratio CC50/EC50", "summary_of_the_method": "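The index was calculated as CC₅₀ in MRC-5 fibroblasts divided by EC₅₀ against T. b. brucei. Both came from parallel assays in Hirumi-9 medium with 10% FCS at 37 °C and 5% CO₂, each n = 2.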"}
{"smiles": "COc1ccc(C2=NN(C3CCCCCC3)C(=O)[C@@H]3CC=CC[C@H]23)cc1OCCCCCc1ccccc1", "note": "(racemic)", "selectivity ratio": "> 13"}
{"smiles": "COc1ccc(C2=NN(C3CCCCCC3)C(=O)[C@@H]3CC=CC[C@H]23)cc1OCCCCOc1ccc(-n2ccnc2)cc1", "note": "(racemic)", "selectivity ratio": 40}
{"smiles": "COc1ccc(C2=NN(C3CCCCCC3)C(=O)[C@@H]3CC=CC[C@H]23)cc1OCCCCOc1ccc(-c2nnn(C)n2)cc1", "note": "(racemic)", "selectivity ratio": "> 251"}
{"smiles": "COc1ccc(C2=NN(C3CCCCCC3)C(=O)[C@@H]3CC=CC[C@H]23)cc1OCc1cccc(OC)c1OC", "note": "(racemic)", "selectivity ratio": 2.5}
{"smiles": "COc1cc(COc2cc(C3=NN(C4CCCCCC4)C(=O)[C@@H]4CC=CC[C@H]34)ccc2OC)cc(OC)c1", "note": "(racemic)", "selectivity ratio": 12.6}
{"tested_on": "not listed separately", "assay": "Selectivity ratio of IC50 for Trypanosoma brucei recombinant PDEB1 to IC50 for full length human recombinant PDE4B1", "details": "not given"}
{"smiles": "COc1ccc(C2=NN(C3CCCCCC3)C(=O)[C@@H]3CC=CC[C@H]23)cc1OCCCCOc1ccc(-n2ccnc2)cc1", "note": "(racemic)", "Ratio IC50": 63}
{"smiles": "COc1ccc(C2=NN(C3CCCCCC3)C(=O)[C@@H]3CC=CC[C@H]23)cc1OCCCCOc1ccc(-c2nnn(C)n2)cc1", "note": "(racemic)", "Ratio IC50": 6}
